Results reported in paper PMC7688577 (FASEB journal : official publication of the Federation of …, 2020).

Tests used:
[1] = test system: rhodopsin mutants (T4R, P23H, P53R, C110Y, D190N, P267L); format: cell-based, mouse; conditions: U2OS cells; T4R, P23H, P53R, C110Y, D190N, P267L mutants
Outline: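 U2OS stable lines expressed WT or mutant mouse rhodopsin fused to Venus. Cells were transfected with pcDNA3.1 Zeo constructs, kept 48 h in DMEM/10% FBS, then selected with 400 μg/mL Zeocin. Stable cells were treated with test compound at 10 μM and immunostained for rhodopsin.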

P23H rhodopsin [2] = target: T1, P23H rhodopsin (Mus musculus, UniProt P15409, P23H); assay: Non-radioactive pulse-chase assay in NIH3T3; format: cell-based; conditions: 10 μM; for Rate of Rho^P23H degradation (Pulse-chase): NIH3T3(RHO^P23H/GFP) cells, 24 h chase, vs DMSO control
Outline: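 Non-radioactive pulse-chase. Cells (3 × 10⁵/well, 24-well) were grown overnight, starved in Met-free DMEM for 1 h, then pulsed with 50 μM L-AHA for 4 h (50 μM Met as negative control). Chase was 24 h in DMEM with 2 mM Met ± 10 μM test compound. Lysates (200 μg) were clicked with 5 μM BTN-sDIBO for 1 h at 37 °C, immunoprecipitated with 1D4, eluted at pH 2.8, dot-blotted and probed with HRP-streptavidin. Values normalized to DMSO on the same membrane; N=3, unpaired two-tailed t-test.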

[3] = target: P23H rhodopsin fused with Renilla luciferase (Mus musculus, UniProt P15409, P23H); assay: Rluc reporter assay in Hek293; format: cell-based; conditions: for Rluc assay Hek293 (RHO^P23H-Rluc) Efficacy: DMSO = 0%, 1 mM Evans Blue = -100%; for EC50: read-out: Rluc assay Hek293 (RHO^P23H-Rluc) EC50, 24 h treatment, dose response
RHO transcripts = assay: qPCR of RHO transcripts in NIH3T3; format: cell-based, mouse; conditions: 10 μM; for Rho mRNA level (qPCR): NIH3T3(RHO^P23H/GFP) cells, vs DMSO control; for Rho mRNA level (qPCR) / WT and P23H rhodopsin transcripts in comparison to DMSO control: 24 h
Outline: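 NIH3T3 cells stably expressing WT or P23H rhodopsin (GFP lines) were seeded in 24-well plates at 2.5×10⁵ cells/well and cultured overnight at 37 °C, 5% CO₂. They were then exposed to test compound in culture medium for 24 h. RNA was precipitated by centrifugation at 12,000×g for 10 min at 4 °C, washed with 75% ethanol, air-dried and dissolved in nuclease-free water before qPCR.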

P23H rhodopsin [4] = target: T1, P23H rhodopsin; assay: Rhodopsin dot blot of NIH3T3; format: cell-based; conditions: NIH3T3(RHO^P23H/GFP) cells, 10 μM, 24 h, vs DMSO control
Outline: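 NIH3T3(RHO^P23H/GFP) cells were seeded at 2.5 × 10⁴/well in 96-well plates, attached 4 h, then given medium with 2× test compound to reach 10 μM final for 24 h. Cells were PBS-washed and lysed in RIPA with protease inhibitors plus 6 s sonication. Of each well's lysate, 90% was dotted on nitrocellulose, air-dried and probed with 0.1 μg/mL HRP-1D4. Densitometry was normalized to DMSO.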

[5] = test system: WT rhodopsin fused with Renilla luciferase; assay: Rluc reporter counter assay in Hek293; format: cell-based, mouse; conditions: DMSO = 0%, 1 mM Evans Blue = -100%; NA = no dose response effect
Outline: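 HEK293 cells stably expressing WT rhodopsin–Rluc, run as the HTS reporter assay: cells spun 300 × g 30 s, cultured overnight at 37 °C, 5% CO2; test compound in DMSO pin-transferred. ViviREN (50 μM solution in PBS) added, 1 h dim light, room temperature; luminescence read. Score = (RLU_compound − RLU_DMSO)/(RLU_DMSO − RLU_Evans Blue) ×100; 10 μM triplicates and dose-response.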

P23H rhodopsin [6] = target: T1, P23H rhodopsin; assay: Image-based; format: cell-based; conditions: for Image-based assay NIH3T3 (RHO^P23H/GFP) Efficacy: DMSO = 0%, secondary antibody only = -100%; for EC50: read-out: Image-based assay NIH3T3 (RHO^P23H/GFP) EC50, 24 h treatment, 8-10 doses
[7] = both NIH3T3(RHO^P23H/GFP) and NIH3T3(RHO^WT/GFP) cells

SMILES | Immunofluorescence intensities of rhodopsin mutants [1] | BTN-AHA labeled P23H rhodopsin at 24 h of chase in comparison to DMSO control (P23H rhodopsin [2]) | Rluc assay Hek293 (RHO^P23H-Rluc) Efficacy [3] [%] | EC50 [3] [nM] | Increase of rhodopsin transcripts compared to DMSO control (RHO transcripts; [7]) | Rho protein level (Dot blot) (P23H rhodopsin [4]) | Rluc assay Hek293 (RHO^WT-Rluc) Efficacy [5] [%] | Image-based assay NIH3T3 (RHO^P23H/GFP) Efficacy (P23H rhodopsin [6]) [%] | EC50 (P23H rhodopsin [6]) [nM] | Rate of Rho^P23H degradation (Pulse-chase) (P23H rhodopsin [2]) | Rho mRNA level (qPCR) (RHO transcripts) | WT and P23H rhodopsin transcripts in comparison to DMSO control (RHO transcripts; [7])
NCC(=O)COP(=O)(O)O [CL-005] | reduced | significantly reduced | −78.2 | 6600 | up to 2 fold | Down | −57.9 | −72.7 | 1300 |  |  | 
CCC(C)(O)C(O)C(=O)O (stereo not drawn) [CL-008] |  |  | −89.5 | 930 |  | Down | −52.7 | −70.1 | 1600 | No Change | Down | reduced non-selectively
CCn1cnc2c(N)ncnc21 [CL-007] | reduced | significantly reduced | −72.5 | 13000 |  | Down | −51.7 | −72.7 | 2900 |  | Down | reduced non-selectively
CC(=O)OC(CC(=O)[O-])C[N+](C)(C)C (stereo not drawn) [CL-001] | reduced | significantly reduced | −69.4 | 1100 |  | Down | −44.3 | −83.6 | 2100 |  | Down | reduced non-selectively
O=[N+]([O-])c1ccc(Cl)c([N+](=O)[O-])c1 [CL-006] |  |  | −66.2 | 1700 |  | Down | −42.9 | −76.4 | 2200 | No Change | Down | reduced non-selectively
CC(=O)OC(CC(=O)O)C[N+](C)(C)C (stereo not drawn) [CL-002] | reduced | significantly reduced | −86.1 | 2000 |  | Down | −62.0 | −61.0 | 1600 |  | Down | reduced non-selectively
O=C(O)C1=CC=CC(O)C1O (stereo not drawn) [CL-003] |  |  | −65.3 | 890 |  | Down | −37.7 | −46.1 | 600 | No Change | Down | reduced non-selectively
CC(O)CN (stereo not drawn) [CL-004] |  |  | −68.6 | 1600 |  | Down | −45.5 | −70.7 | 470 | No Change | Down | reduced non-selectively
